# CHO parental Ca: counter-screen: ATP calcium response change in parental CHO cells. inhibition, % at 5.6 µM. parental CHO-K1, ATP-induced calcium, Fluo-8 fluorescence. 330,000 tested, 0.63% active;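 active = inhibition above that plate's mean sample inhibition plus 3 SD, cut at about 26% in these data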;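 note: 0% = ATP-challenged DMSO wells and 100% = DMSO wells without ATP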
#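 Assay system: untransfected parental CHO cell line. Also added: ATP agonist challenge. Dosing: one dose, 5.6 µM nominal. Measured by: Fluo-8 fluorescence. Read-out: % inhibition. Benchmarks: ATP wells versus no-ATP DMSO wells. Repeats: no replicates.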
# OX1R antag-1: human HCRTR1 antagonism | O43613 | CHO/OX1R cells, Fluo-8 calcium fluorescence, orexin A | inhibition, % at 5 µM | 330,000 tested, 0.43% active | AID 434989;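 active = inhibition above its plate's threshold, mean inhibition of all tested compounds on the plate plus 3 SD, cut at about 37% in these data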;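 note: 0% = orexin A challenge wells and 100% = SB-334867-A antagonist wells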
# Target sequence (O43613 whole entry, looked up): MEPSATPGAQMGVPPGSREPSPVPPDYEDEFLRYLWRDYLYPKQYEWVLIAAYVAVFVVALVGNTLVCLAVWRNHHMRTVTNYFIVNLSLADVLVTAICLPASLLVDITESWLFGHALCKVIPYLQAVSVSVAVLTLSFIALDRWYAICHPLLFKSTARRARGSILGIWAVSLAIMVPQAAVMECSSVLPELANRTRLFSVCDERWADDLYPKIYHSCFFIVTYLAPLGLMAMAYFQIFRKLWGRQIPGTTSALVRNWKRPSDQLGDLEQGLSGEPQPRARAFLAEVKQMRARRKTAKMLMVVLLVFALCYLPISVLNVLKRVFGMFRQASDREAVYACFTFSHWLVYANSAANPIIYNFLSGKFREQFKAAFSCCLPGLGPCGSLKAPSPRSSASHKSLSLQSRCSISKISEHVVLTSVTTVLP
# OX1R antag-2: OX1R (human) antagonism | OX1R-expressing cells, FRET antagonist read-out | inhibition, % at 6.6 µM | 330,000 tested, 1.8% active | AID 485270; in the data active = inhibition mostly above about 38%, no sharp cut-off; inactive = mostly below about 40%;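 note: 0% = agonist challenge alone and 100% = reference antagonist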
# TAAR1 ag: agonists of human TAAR1; 360,000 tested, 0.99% active; CHO RD-HGA16 TAAR1, Fluo-8 calcium fluorescence; vehicle wells 0%, saturating PEA agonist 100%; activation, % at 3 µM; Q96RJ0; AID 624467;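 active = activation above the mean activation of all test compounds in the run plus 3 SD, cut at about 38% in these data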
#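 Repeats: no replicates (n 1) | Material: CHO-derived RD-HGA16 cells with stable Gα16 and human TAAR1 | Technique: Kinetic Fluo-8 calcium fluorescence | Schedule: 17-24 h seeding, 75 min 37 °C dye, 30 min RT | Evaluation: % activation from peak over basal fluorescence ratio, DMSO-to-PEA scaled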
# GalR3 antagonist: human GalR3 antagonism; O60755; HEK293 GalR3-CNG cAMP membrane potential fluorescence; galR3 body fused to GalR1 C-terminus; inhibition, % at 3 µM; 360,000 tested, 0.44% active;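 active = inhibition above the screen-wide average plus 3 SD, cut at about 13% in these data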;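 note: forskolin and galanin both at EC90 stimulate the cells; cAMP rise reported by CNG channel membrane potential dye signal; 0% = forskolin plus galanin with DMSO and 100% = forskolin alone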
# TAAR1 antag: human TAAR1 antagonism; Q96RJ0; CHO RD-HGA16 TAAR1, Fluo-8 calcium fluorescence, antagonist; inhibition, % at 3 µM; 360,000 tested, 1.5% active;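 active = inhibition above a per-plate cutoff, the mean inhibition of test compounds on that plate plus 3 SD, cut at about 49% in these data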;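 note: 0% = DMSO plus EC80 beta-PEA response and 100% = DMSO alone without agonist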
#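 Test system: hTAAR1-expressing CHO RD-HGA16 cells, Gα16-coupled; Probe or stimulus: EC80 β-phenethylamine stimulus; Compound dosing: single nominal final test compound concentration of 3 µM; Timing: 140 s kinetic read after compound, 140 s after agonist; Signal: Fluo-8 calcium-sensitive fluorescence; Measure: % inhibition of agonist calcium response; Controls: DMSO and EC80 PEA controls.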
# Active calls of the source: *; . = no result given. Compounds with a hit are over-represented: about 4.3% of the library has one in this group of screens.
SMILES,CHO parental Ca,OX1R antag-1,OX1R antag-2,TAAR1 ag,GalR3 antagonist,TAAR1 antag
CC(=O)N(C1=C(O)c2ccccc2C(=O)C1=O)C1CCCCC1,-10,-6,36*,1,-7,-12
CCN(CC)c1ccc2nc3c4ccccc4c(=O)cc-3oc2c1,.,.,.,17,-17,20
CCCNS(=O)(=O)c1cccc(C(=O)OCc2cc(=O)oc3cc(OC)ccc23)c1,26,55*,47,9,-9,52*
O=[N+]([O-])c1ccc(S(=O)(=O)N2CCN(C3CCN(Cc4ccccc4)CC3)CC2)cc1,-15,-12,63*,-5,-7,-3
CCC(C)(C)c1nnc(NC(=O)C2CC(=O)N(CCc3ccc(F)cc3)C2)s1 (stereo not drawn),-13,-8,14,8,-7,-6
Cc1cccc(C(=O)OCC(=O)c2ccc3c(c2)NC(=O)CO3)c1,-4,5,3,10,-9,46
Cn1nnc(NC(=S)NC(=O)c2cccc3ccccc23)n1,-2,3,6,1,-1,-4
Cc1cccc(C)c1C(O)c1ncc(-c2cccc(C(F)(F)F)c2)[nH]1 (stereo not drawn),.,.,.,12,-5,2
O=C1CCCc2ccc3ccccc3c21,.,.,.,1,-5,-16
Cc1ccc2nc(Cl)c(C3CC(c4cccs4)=NN3C(=O)CCCC(=O)O)cc2c1 (stereo not drawn),-5,-3,4,0,-2,-6
O=C1C(=Cc2ccc(F)cc2)CCc2ccccc21,.,.,.,-1,-7,-8
CCOC(=O)C1=CCN(S(=O)(=O)c2ccc(Br)cc2)C1c1ccc(C)cc1 (stereo not drawn),.,.,.,0,-4,-16
O=C(C[C@@H]1CC[C@@H]2[C@H](COC[C@H](O)CN2S(=O)(=O)c2ccccc2)O1)Nc1ccccc1,.,.,.,1,-3,-19
COc1ccc(OC)c(NC(=O)CCn2ccnc2)c1,-3,-14,-1,0,-4,-3
CC1(C(=O)NC2CCCCC2)CCC(=O)N1CCOc1ccccc1 (stereo not drawn),.,.,.,20,-4,-27
Nc1ccc(Nc2ccncc2[N+](=O)[O-])cc1,-12,-6,64*,-2,0,0
COc1cccc(NC(=O)c2oc3ccc(S(=O)(=O)N4CCOCC4)cc3c2C)c1,24,-10,21,19,-6,52*
CCCNC(=S)N1CCN(c2nc(-c3cccc(OC)c3)cs2)CC1,-1,-22,33,8,-11,26
CC1(C)CC(=O)C2=C(C1)Nc1ccccc1NC2c1cccc(F)c1 (stereo not drawn),.,.,.,1,-3,4
Cc1cc(Cl)ccc1NC(=S)NCc1ccc(F)cc1,42*,35,3,4,-4,14
Nc1nc(-c2ccccc2)nc(-c2ccccc2O)n1,-9,7,52*,1,-12,21
Cc1cc(C(=O)COC(=O)c2ccc(Cl)c(S(N)(=O)=O)c2)c(C)n1C1CC1,-1,-21,6,10,-3,49*
CN1Cc2c(N3CCOCC3)nc3sc(C(=O)c4ccc(Br)cc4)c(N)c3c2CC1(C)C,35*,5,5,6,0,20
CCOC(=O)c1cnc2c3c(noc13)CCC2,.,.,.,1,-6,-13
FC(F)(F)c1cc(-c2cccs2)nc2ncnn12,4,-6,62*,7,-4,-9
SMILES,CHO parental Ca,OX1R antag-1,OX1R antag-2,TAAR1 ag,GalR3 antagonist,TAAR1 antag
O=[N+]([O-])c1ccc(NCCNCCOc2nonc2-c2ccccc2)c([N+](=O)[O-])c1,5,-17,43*,6,-7,7
CCC(C(=O)OCC(=O)Nc1ccc(F)cc1)c1ccccc1 (stereo not drawn),-28,17,5,0,-6,15
CNS(=O)(=O)c1cccc(C(=O)OCC(=O)N2CC(C)OC(C)C2)c1 (stereo not drawn),13,4,25,4,-9,-10
COCCNC(=O)c1cc2c(=O)n3cccc(C)c3nc2n(Cc2ccncc2)c1=N,-9,-21,49*,7,-3,1
CC(=O)c1ccc(S(=O)(=O)N2CCN(CC(=O)Nc3ccccc3C(=O)NC3CC3)CC2)cc1,-17,-19,5,17,-5,41
Cc1cccc(N2CCN(C(=O)C3CCN(c4nnc(-n5cccc5)s4)CC3)CC2C)c1 (stereo not drawn),-2,-28,15,7,1,49*
C/C(=N\NC(=O)c1ccc([N+](=O)[O-])cc1)c1cccc([N+](=O)[O-])c1,-11,-9,64*,3,1,10
CCN=C1NC(CCc2ccccc2)C(C(=O)OC)=C(C)N1Cc1ccc(C(F)(F)F)cc1 (stereo not drawn),.,.,.,8,-6,-3
O=[N+]([O-])c1ccc(/C=[N+](\[O-])[C@@H]2CCCC[C@@H]2/[N+]([O-])=C/c2ccc([N+](=O)[O-])o2)o1,-8,-18,42*,4,-9,0
Cc1ccc2c(c1)c1c3n2CCN(C(=O)C2CC2)C3CCC1 (stereo not drawn),-25,-28,12,-1,2,-11
Cn1cccc1/C=N/n1c(-c2ccc(Cl)cc2)n[nH]c1=S,-12,-8,43,22,-3,-6
O=C(CSc1ccc(-c2ccccc2)nn1)N1CCOCC1,-14,-4,49*,9,-5,4
CC(C)CNc1cccc2c1S(=O)(=O)N(Cc1ccc(F)cc1)[C@@H](C)[C@H](c1ccccc1)O2,.,.,.,3,-8,-27
O=C(N/N=C/c1ccccc1)c1ccc(N2CCOCC2)c([N+](=O)[O-])c1,-5,-9,32,0,-5,9
COc1ccc(C2/C=C\CN(S(=O)(=O)c3cccc4cccnc34)CC(=O)N2Cc2ccc(F)cc2)cc1 (stereo not drawn),-23,-30,40,13,-4,50*
Cc1cc(O)c(-c2cc(C(=O)Nc3ccc(S(=O)(=O)N4CCOCC4)cc3)[nH]n2)cc1C,-4,-18,9,16,1,23
COc1cccc(NC(=O)C2(C)CCN2Cc2ccccc2OC(F)F)c1 (stereo not drawn),.,.,.,-2,-8,2
CCc1c(-c2ccccc2F)ncn1CCc1ccccc1OC,.,.,.,10,-6,14
Cn1cccc1C(=O)NCc1ccccn1,.,.,.,0,-5,6
Cc1cc(C(=O)N/N=C/c2ccc(-c3ccccc3Cl)o2)n[nH]1,-18,4,70*,15,-4,6
Cc1ccc(NS(=O)(=O)c2ccc(C(=O)OCC(=O)N3CCCCC3)cc2)cc1,-5,6,5,41*,-7,41
Cc1ccc(-c2nc3cc(Cl)ccc3o2)cc1,-3,-10,12,5,1,5
CCOc1ccccc1N(CC(=O)Nc1c(C)n(C)n(-c2ccccc2)c1=O)S(=O)(=O)c1ccccc1,-9,-2,57*,6,4,17
